Measured values from ChEMBL document CHEMBL4513216, “Probing the Open Global Health Chemical Diversity Library for Multistage-Active Starting Points for Next-Generation Antimalarials” (ACS Infect Dis, 2020).

Experiment: Toxicity liver stage against HepG2, at 10uM
Assay type: cell-based
Parameters: test concentration 10 uM, cell line HepG2-A16-CD81EGFP
Conditions: human, HepG2-A16-CD81EGFP cells; read-out: INHIBITION
Outline: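 Uninfected HepG2-A16-CD81EGFP cells, 3 × 10^3 per well, 1536-well, plated on prespotted compound at 10 μM final, parasite-free screening media added to match infected plates; puromycin 10 μM positive, DMSO 0.5% negative; run in parallel with 48 h PbLuc assay at 37 °C, 5% CO2; viability by CellTiter-Glo luminescence, normalized to controls.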

| SMILES | cytotoxicity at 10 µM [%] |
| --- | --- |
| Cn1nc(C(=O)N2CC(Oc3nc4c(Cl)cccc4s3)C2)ccc1=O | 1.48 |
| CN(C)C(=O)N1CCC2(C1)CN(c1cccnc1)C(=O)CN2C (stereo unspecified) | 6.96 |
| CN(C)CCO[C@@H]1CC[C@H]2[C@H]1OCCN2C(=O)c1ccncc1 | 5 |
| COc1cc(C2SCC(=O)Nc3ccsc32)cc(OC)c1OC (stereo unspecified) | -1.88 |
| c1ccc(C2Cn3ccnc3CN2Cc2ncc[nH]2)cc1 (stereo unspecified) | -2.8 |
| CCOc1ccc(CN2CCOCC2c2[nH]ncc2C)cc1CO (stereo unspecified) | -2.92 |
| Cn1ccc2cc(CC3COCCN(C(=O)c4cccnc4)C3)ccc21 (stereo unspecified) | 7.24 |
| CC(=O)N1CCC1c1cc(N2CCSCC2)nc(C)n1 (stereo unspecified) | 6.53 |
| CCc1nc(N2CCOCC2)ncc1C(=O)NC(c1cccs1)C(C)C (stereo unspecified) | 12.3 |
| Cc1c(C(=O)N[C@@H]2CC[C@@H](N3CCCC3)[C@@H]2O)[nH]c2ccc(F)cc12 | -1.85 |
| COc1ccc2[nH]cc(C(=O)N3C[C@@H](O)[C@H](N4CCOCC4)C3)c2c1 | -9.06 |
| CNCC(=O)N1CCC(c2cccc(Oc3ccccc3)n2)CC1 | -11.7 |
| COCC(C)(C)NC(=O)CC(c1ccccc1)C(F)(F)F (stereo unspecified) | -50.1 |
| CCCc1nn(Cc2csc(C(C)C)n2)c(=O)o1 | -47.7 |
| CNC(=O)Cn1ccc2ccc(NC(=O)C(C)CSC)cc21 (stereo unspecified) | -1.1 |
| CC(C)c1nc(CC(=O)Nc2cnccc2O)cs1 | 9.89 |
| Cc1cccc(C(=O)NCCNS(=O)(=O)c2cccs2)c1C | -0.642 |
| CCCC(C)C(=O)Nc1ccc(OC)nc1N1CCN(C(C)=O)CC1 (stereo unspecified) | -5.46 |
| COc1ccc(C(=O)NS(=O)(=O)c2cncc(Br)c2)c(OC)c1 | -0.402 |
| O=C(CNC(=O)Nc1cccc(Cl)c1SC(F)F)NC1CC1 | 0.797 |
| CC(OCC(F)(F)F)C(=O)N1CCOCC1 (stereo unspecified) | -11.9 |

| SMILES | cytotoxicity at 10 µM [%] |
| --- | --- |
| Cc1cnn(CC2CCCN2C(=O)Cc2c(C)noc2C)c1 (stereo unspecified) | 0.983 |
| C=C(C)CN1CCOC(Cn2cncn2)C1 (stereo unspecified) | -52 |
| CCCc1nc(Cn2c(=O)n(C)c3ccccc32)no1 | -43 |
| COc1ccccc1C1(CNCc2ccc(C#N)cc2)CCOCC1 | 7.62 |
| O=C1CCCN1c1cccc(CNCc2nc(C3CC3)no2)c1 | -7.11 |
| CCC(CNC(=O)N1CCOCC2(CCOCC2)C1)c1ccccc1 (stereo unspecified) | 5.17 |
| CC(C)(C)c1nnc(CN2CCC(c3cc4ccccc4[nH]3)CC2)o1 | 24.3 |
| Cc1nccc(NCc2cncc3c2CCN(CCN(C)C)C3)n1 | -104 |
| CN(C)C(=O)CO[C@H]1CO[C@@]2(CCN(Cc3ccoc3)C2)C1 | -111 |
| Cc1nnc(SCC(=O)N2CCc3[nH]nc(C4CCC4)c3C2)o1 | -7.09 |
| OC[C@H]1CN(C2Cc3ccccc3C2)C[C@H]1CN1CCC(O)CC1 | 0.0255 |
| CCNC(=O)[C@@H]1C[C@H](NC(=O)c2cc(=O)[nH]c3ccc(C)cc23)CN1C | 7.44 |
| CCC(CC)C(=O)N1CCC2(CC1)c1ccccc1[C@@H](OC)[C@@H]2O | 6.75 |
| N#Cc1ccccc1CC1CCCS(=O)(=O)C1 (stereo unspecified) | -3.11 |
| Cc1cc(N[C@@H](CO)c2ccccc2)n2nc(C)c(C)c2n1 | -0.054 |
| CCc1c(O)nc(SC(C)CC)n(-c2ccccc2)c1=O (stereo unspecified) | 4.22 |
| Cn1ncc2c(NCCn3cccc3)nc(C3CCCC3)nc21 | 3.07 |
| COc1ncc(-c2cc(-c3ccn(C)c3)nc(N)c2C#N)cn1 | 0.471 |
| CC(C)c1cc(=O)[nH]c(-c2ccccc2CN2CCC(C)(C)C2)n1 | -42 |
| CCOCCN1CCN([C@@H]2c3ccccc3C3(CCNCC3)[C@H]2O)CC1 | -0.777 |
| Cc1cccc2cc(CN3CCC(N4CCCC4)CC3)c(=O)[nH]c12 | -3.45 |

| SMILES | cytotoxicity at 10 µM [%] |
| --- | --- |
| CC(C)=CCN1Cc2nnc(C3CCOCC3)n2C(Cc2c[nH]cn2)C1 (stereo unspecified) | -9.36 |
| Cc1cc2c(=O)n(CCSc3ncn[nH]3)cnc2s1 | 8.87 |
| Cc1cnccc1N1CCCN(Cc2ccc(-c3cc[nH]n3)o2)CC1 | -5.13 |
| CN1CC2(CCNCC2)CC1C(=O)NCCCNc1cccnc1 (stereo unspecified) | 6.24 |
| c1ccc(OCCCn2ccnc2-c2cn(C3CCNCC3)nn2)cc1 | -18.1 |
| CC(=O)N1CCCC1C(=O)NCCOc1ccc(C(C)C)cc1 (stereo unspecified) | -5.26 |
| CC1CN(CC(=O)NC2CCOCC2)CCN1Cc1nccn1C (stereo unspecified) | -6.57 |
| c1cncc(-c2noc(CNC3CCc4ncnn4C3)n2)c1 (stereo unspecified) | -5.57 |
| N#Cc1cn(C2CC2)c(=O)n(CC(O)c2ccccc2C(F)(F)F)c1=O (stereo unspecified) | -4.22 |
| COc1ccc(C)cc1CN(C)CC(=O)NC1(C)CCS(=O)(=O)C1 (stereo unspecified) | 1.28 |
| COc1ccc(-c2noc(CN3CCCC3Cn3cccn3)n2)cc1 (stereo unspecified) | 2.88 |
| COCc1nc(C(=O)N2CCCC2c2ccncc2)cs1 (stereo unspecified) | -11.4 |
| O=C(c1ccc(O)nc1)N1CCC(Nc2cccnn2)CC1 | -8.83 |
| CS(=O)(=O)NC1CCCN(C(=O)NCc2cccc(F)c2)C1 (stereo unspecified) | -18.8 |
| Cc1nc(CN(C)C2CCN(Cc3cccc4c3OCCO4)C2)no1 (stereo unspecified) | -13.9 |
| CCc1nccn1C1CCCN(C(=O)c2ccc3[nH]nnc3c2)C1 (stereo unspecified) | 7.15 |
| CC1CCCN(CCNC(=O)c2ccn(-c3ccccc3)n2)C1 (stereo unspecified) | -3.81 |
| O=c1oc(-c2ccc(F)cc2)nn1CN1CCN(C2CCCC2)CC1 | -1.78 |
| Cc1cnn(C2CN(Cc3nc(C(C)(C)C)no3)C2)c1 | -7.28 |
| Cn1ncc2c(=O)[nH]c(CN(Cc3cccc(F)c3)C3CC3)nc21 | -13.1 |
| O=C(NCC1CCOC1)N1CCN(Cc2ccc3c(c2)CCO3)CC1 (stereo unspecified) | -4.2 |

| SMILES | cytotoxicity at 10 µM [%] |
| --- | --- |
| O=C(C1COCCO1)N1CCN(Cc2ccc3c(c2)CCO3)CC1 (stereo unspecified) | -5.99 |
| CC(C)n1ccnc1CN1CCCN(C(=O)c2cc(Cl)c[nH]2)CC1 | -3.79 |
| Cc1nc(CN2CCCC(NCCc3ccccc3Cl)C2)no1 (stereo unspecified) | -11.8 |
| CC(=O)N(C)c1nc(CN2CCOC(Cn3cc(C)cn3)C2)cs1 (stereo unspecified) | -7 |
| COCc1nc(C(=O)N2CCCCC2Cn2cc(C)cn2)cs1 (stereo unspecified) | 3.18 |
| FC(F)CNc1cnc(C2CCNCC2)cn1 | 0.83 |
| Cn1ccnc1CN1CCCC(Cc2ccnc3ccncc23)CC1 (stereo unspecified) | -0.751 |
| O=C(c1ccco1)N1C[C@H]2CCCN(Cc3ccc(F)cc3)[C@H]2C1 | 0.255 |
| Cc1cc(CN2CC[C@]3(C[C@@H](OCC(=O)N(C)C)CO3)C2)no1 | -105 |
| O=C1NCC[C@]12CN(CC1CCOCC1)C[C@H]2c1ccccc1 | 6.59 |
| CC(C)N1CCO[C@H]2CN(Cc3cc[nH]n3)C[C@H]21 | -108 |
| CCc1nc(-c2ccnc(N3CCNCC3)n2)no1 | 11.9 |
| CN1CCN(c2ncnc3c2CCN(S(=O)(=O)C2CC2)CC3)CC1 | -112 |
| CNC(=O)C1Cn2ccnc2C2(CCN(Cc3cccc(C)n3)CC2)O1 (stereo unspecified) | 7.67 |
| CO[C@@H]1CCN(Cc2ccoc2)[C@H]1Cc1ccccc1 | 7.46 |
| COCCN1Cc2nccn2CC(COCc2csc(C)n2)C1 (stereo unspecified) | 6.22 |
| Fc1cnc(N2CCCC3(COCCN(c4nccs4)C3)C2)nc1 (stereo unspecified) | 1.43 |
| COc1ccccc1CC(=O)N1C[C@@H]2CC[C@H]1CN(Cc1cscn1)C2 | -1.87 |
